According to ChEMBL document CHEMBL2034907, “Indiosides G-K: steroidal glycosides with cytotoxic and anti-inflammatory activities from Solanum violaceum” (J Nat Prod, 2012):
Converted amounts (≈) assume the structure as drawn.

Columns and labels:
MDA-MB-231 = assay: Cytotoxicity against human MDA-MB-231 cells by MTT assay; format: functional, cell-based
Ca9-22 = assay: Cytotoxicity against human Ca9-22 cells by MTT assay; format: functional, cell-based
MCF7 = assay: Cytotoxicity against human MCF7 cells by MTT assay; format: functional, cell-based
A549 = assay: Cytotoxicity against human A549 cells by MTT assay; format: functional, cell-based
[1] = Cytotoxicity against human Hep3B cells by MTT assay; format: functional, cell-based, Hep 3B2
HepG2 = assay: Cytotoxicity against human HepG2 cells by MTT assay; format: functional, cell-based
[2] = Antiinflammatory activity in human neutrophils assessed as inhibition of FMLP/CB-induced elastase release at 10 ug/mL incubated for 5 mins prior to FMLP/CB-challenge by spectrophotometry; format: functional; conditions: Neutrophil
How it was run: (§1)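 Neutrophils isolated from human blood by dextran sedimentation and Ficoll centrifugation, used at 6 × 10^5/mL with MeO-Suc-Ala-Ala-Pro-Val-p-nitroanilide (100 μM). Equilibrated 2 min at 37 °C, compound added for 5 min, then activated with fMLP (100 nM)/CB (0.5 μg/mL). Absorbance at 405 nm monitored continuously. Initial elastase release rate expressed as % of the fMLP/CB-activated DMSO control. PMSF positive control; mean ± SEM, n = 3.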

[3] = Antiinflammatory activity in human neutrophils assessed as inhibition of FMLP/CB-induced superoxide anion generation incubated for 5 mins prior to FMLP/CB-challenge measured after 10 mins by spectrophotometry; format: functional, cell-based; conditions: Neutrophil
How it was run: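 Neutrophils isolated by dextran sedimentation and Ficoll centrifugation. Cells were given 0.5 mg/mL ferricytochrome c and 1 mM Ca2+ and equilibrated at 37 °C for 2 min. They were then exposed to drug for 5 min and to cytochalasin B (1 μg/mL) for 3 min, then activated with fMLP (100 nM) for 10 min. Read-out was SOD-inhibitable ferricytochrome c reduction at 550 nm, monitored continuously. Mean ± SEM, n = 3.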

[4] = Cytotoxicity against human neutrophils assessed as increase in LDH level relative to control; format: cell-based; conditions: neutrophil
How it was run: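 Lysed-cell reference made with 0.1% Triton X-100, 30 min at 37 °C. LDH in the cell-free medium was measured with a commercial kit. Result given as a percentage of total LDH release.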

[5] = Antiinflammatory activity in human neutrophils assessed as inhibition of FMLP/CB-induced elastase release incubated for 5 mins prior to FMLP/CB-challenge by spectrophotometry; format: functional, cell-based; conditions: Neutrophil; how it was run: as §1
Neutrophil = assay: Ratio of PMSF IC50 to compound IC50 for antiinflammatory activity assessed as inhibition of elastase release in human neutrophils; format: functional
[6] = Antiinflammatory activity in human neutrophils assessed as inhibition of FMLP/CB-induced superoxide anion generation at 10 ug/mL incubated for 5 mins prior to FMLP/CB-challenge measured after 10 mins by spectrophotometry; format: functional; conditions: Neutrophil
How it was run: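 Human neutrophils isolated by dextran sedimentation and Ficoll centrifugation, supplemented with ferricytochrome c (0.5 mg/mL) and Ca2+ (1 mM). Equilibrated 2 min at 37 °C, compound added for 5 min, then cytochalasin B (1 μg/mL) for 3 min, then fMLP (100 nM) for 10 min. SOD-inhibitable ferricytochrome c reduction followed at 550 nm with stirring. Expressed as % of fMLP/CB-activated response. DPI positive control; mean ± SEM, n = 3.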

Row | SMILES | IC50 (MDA-MB-231) [µg/mL] | IC50 (Ca9-22) [µg/mL] | IC50 (MCF7) [µg/mL] | IC50 (A549) [µg/mL] | IC50 [1] [µg/mL] | IC50 (HepG2) [µg/mL] | inhibition at 10 µg/mL [2] [%] | IC50 [3] [µg/mL] | Activity [4] | IC50 [5] [µg/mL] | Ratio IC50 (Neutrophil) | inhibition at 10 µg/mL [6] [%]
1 | C[C@H]1CC[C@]2(OC1)O[C@H]1C[C@H]3[C@@H]4CC=C5C[C@@H](O[C@@H]6O[C@H](CO)[C@@H](O)[C@H](O)[C@H]6O[C@@H]6O[C@@H](C)[C@H](O)[C@@H](O)[C@H]6O)CC[C@]5(C)[C@H]4CC[C@]3(C)[C@H]1[C@H]2C | 6.12 (≈ 8.47 µM) | 2.95 (≈ 4.08 µM) | 4.78 (≈ 6.61 µM) | 3.09 (≈ 4.27 µM) | 2.95 (≈ 4.08 µM) | 2.22 (≈ 3.07 µM) | – | – | – | – | – | –
2 | C[C@H]1CC[C@@]2(OC1)O[C@H]1C[C@H]3[C@@H]4CC[C@H]5C[C@@H](O[C@@H]6O[C@H](CO)[C@@H](O[C@@H]7O[C@@H](C)[C@H](O)[C@@H](O)[C@H]7O)[C@H](O)[C@H]6O[C@@H]6O[C@@H](C)[C@H](O)[C@@H](O)[C@H]6O)CC[C@]5(C)[C@H]4CC[C@]3(C)[C@H]1[C@@H]2C | 8.04 (≈ 9.23 µM) | 6.76 (≈ 7.76 µM) | 11.6 (≈ 13.3 µM) | 7.27 (≈ 8.35 µM) | 3.32 (≈ 3.81 µM) | 5.33 (≈ 6.12 µM) | 38.9 | 2.84 (≈ 3.26 µM) | Toxic | – | – | –
3 | C[C@H]1CC[C@@]2(OC1)O[C@H]1C[C@H]3[C@@H]4CC=C5C[C@@H](O[C@@H]6O[C@H](CO)[C@@H](O)[C@H](O)[C@H]6O[C@@H]6O[C@@H](C)[C@H](O)[C@@H](O)[C@H]6O)CC[C@]5(C)[C@H]4CC[C@]3(C)[C@H]1[C@@H]2C | 7.25 (≈ 10 µM) | 4.51 (≈ 6.24 µM) | 5.84 (≈ 8.08 µM) | 4.26 (≈ 5.89 µM) | 6.98 (≈ 9.66 µM) | 6.48 (≈ 8.96 µM) | – | – | – | – | – | –
4 | C[C@H]1CC[C@@]2(OC1)O[C@H]1C[C@H]3[C@@H]4CC=C5C[C@@H](O[C@@H]6O[C@H](CO)[C@@H](O[C@@H]7O[C@@H](C)[C@H](O)[C@@H](O)[C@H]7O)[C@H](O)[C@H]6O[C@@H]6O[C@@H](C)[C@H](O)[C@@H](O)[C@H]6O)CC[C@]5(C)[C@H]4CC[C@]3(C)[C@H]1[C@@H]2C | 5.84 (≈ 6.72 µM) | 3.77 (≈ 4.34 µM) | 8.84 (≈ 10.2 µM) | 4.09 (≈ 4.71 µM) | 2.87 (≈ 3.3 µM) | 6.44 (≈ 7.41 µM) | – | 1.62 (≈ 1.86 µM) | Toxic | 4.04 (≈ 4.65 µM) | 5 | –
5 | CC[C@H](CC[C@@H](C)[C@H]1CC[C@H]2[C@@H]3C(O)C=C4C[C@@H](O[C@@H]5O[C@H](CO)[C@@H](O)[C@H](O)[C@H]5O)CC[C@]4(C)[C@H]3CC[C@]12C)C(C)C (some centres not stated) | > 20 | > 20 | > 20 | > 20 | > 20 | > 20 | – | – | – | – | – | –
6 | C[C@@H]1CC[C@]2(OC1)O[C@H]1C[C@H]3[C@@H]4CC=C5C[C@@H](O[C@@H]6O[C@H](CO)[C@@H](O[C@@H]7O[C@@H](C)[C@H](O)[C@@H](O)[C@H]7O)[C@H](O)[C@H]6O)CC[C@]5(C)[C@H]4CC[C@]3(C)[C@H]1[C@H]2C [BORASSOSIDE D] | > 20 | > 20 | > 20 | > 20 | > 20 | > 20 | – | – | – | – | – | –
7 | C[C@H]1CC[C@]2(OC1)O[C@H]1C[C@H]3[C@@H]4CC=C5C[C@@H](O[C@@H]6O[C@H](CO)[C@@H](O[C@@H]7O[C@@H](C)[C@H](O)[C@@H](O)[C@H]7O)[C@H](O)[C@H]6O[C@@H]6O[C@@H](C)[C@H](O)[C@@H](O)[C@H]6O)CC[C@]5(C)[C@H]4CC[C@]3(C)[C@H]1[C@H]2C [BORASSOSIDE E] | 2.75 (≈ 3.16 µM) | 2.33 (≈ 2.68 µM) | 2.61 (≈ 3 µM) | 2.34 (≈ 2.69 µM) | 2.03 (≈ 2.34 µM) | 1.83 (≈ 2.11 µM) | – | 0.62 (≈ 0.713 µM) | Toxic | 111 (≈ 128 µM) | – | –
8 | c1ccc2c(c1)[I+]c1ccccc1-2 [DIPHENYLENEIODONIUM] | – | – | – | – | – | – | – | 0.22 | – | – | – | –
9 | COc1cccc2c1C(=O)c1c(O)c3c(c(O)c1C2=O)C[C@@](O)(C(=O)CO)C[C@@H]3O[C@H]1C[C@H](N)[C@H](O)[C@H](C)O1 [DOXORUBICIN] | 1.39 (≈ 2.56 µM) | 0.31 (≈ 0.57 µM) | 0.8 (≈ 1.47 µM) | 1.4 (≈ 2.58 µM) | 1.31 (≈ 2.41 µM) | – | – | – | – | – | – | –
10 | O=C(/C=C/c1ccc(O)cc1)NCCc1ccc(O)cc1 [N-P-COUMAROYL TYRAMINE] | > 20 | 12.3 (≈ 43.3 µM) | > 20 | 15.2 (≈ 53.7 µM) | 11.2 (≈ 39.6 µM) | 9.57 (≈ 33.8 µM) | -0.17 | – | Non-toxic | – | – | 23.2
11 | O=S(=O)(F)Cc1ccccc1 [PHENYLMETHYLSULFONYLFLUORIDE] | – | – | – | – | – | – | – | – | – | 22.8 (≈ 131 µM) | – | –
12 | CC[C@H](CC[C@@H](C)[C@H]1CC[C@H]2[C@@H]3CC=C4C[C@@H](O[C@@H]5O[C@H](CO)[C@@H](O)[C@H](O)[C@H]5O)CC[C@]4(C)[C@H]3CC[C@]12C)C(C)C [SITOGLUSIDE] | > 20 | > 20 | > 20 | > 20 | > 20 | > 20 | 1.58 | – | – | – | – | 24.9
13 | C/C(=C\CO)CC[C@@H]1[C@@]2(C)CC[C@H](O[C@@H]3O[C@H](CO)[C@@H](O)[C@H](O)[C@H]3O)C(C)(C)[C@@H]2CC[C@]1(C)O [TRICALYSIOSIDE U] | > 20 | > 20 | > 20 | > 20 | > 20 | > 20 | – | – | – | – | – | –
